This note sets out measurements from ChEMBL document CHEMBL4028818, “Tricyclic 4,4-dimethyl-3,4-dihydrochromeno[3,4-d]imidazole derivatives as microsomal prostaglandin E2 synthase-1 (mPGES-1) inhibitors: SAR and in vivo efficacy in hyperalgesia pain model” (Bioorg Med Chem Lett, 2017).

Data set [1] has as its target T1, CYP1A2 (Homo sapiens, UniProt P05177).
T1 sequence (P05177 whole entry): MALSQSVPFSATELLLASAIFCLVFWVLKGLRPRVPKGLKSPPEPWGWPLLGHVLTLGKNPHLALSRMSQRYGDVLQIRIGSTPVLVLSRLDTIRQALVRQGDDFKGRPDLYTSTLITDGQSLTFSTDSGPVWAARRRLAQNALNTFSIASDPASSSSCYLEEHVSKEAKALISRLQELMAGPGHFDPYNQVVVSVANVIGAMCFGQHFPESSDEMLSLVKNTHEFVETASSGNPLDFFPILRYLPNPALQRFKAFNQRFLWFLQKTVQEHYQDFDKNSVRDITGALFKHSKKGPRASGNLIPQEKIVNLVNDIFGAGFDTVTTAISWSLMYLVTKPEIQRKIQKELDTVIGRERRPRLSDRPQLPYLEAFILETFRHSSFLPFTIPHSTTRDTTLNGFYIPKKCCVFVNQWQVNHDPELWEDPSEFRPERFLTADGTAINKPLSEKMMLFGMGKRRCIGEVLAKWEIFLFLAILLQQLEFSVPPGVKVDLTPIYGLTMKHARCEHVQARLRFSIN
The data set can be described thus: (§1) Inhibition of CYP1A2 in human liver microsomes at 10 uM measured after 20 mins in presence of NADPH by LC/MS/MS analysis relative to control. Conditions: liver microsomes; call rule not given here. It is filed as ADME. The method in brief:
(§2)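 CYP isoforms 1A2, 2D6, 3A4, 2C9 and 2C19 were tested at 1 and 10 µM. Results are % inhibition compared with a no-inhibitor control, run in triplicate.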

Data set [2] has as its target T2, Prostaglandin E synthase (Homo sapiens) (UniProt O14684).
T2 sequence (whole entry): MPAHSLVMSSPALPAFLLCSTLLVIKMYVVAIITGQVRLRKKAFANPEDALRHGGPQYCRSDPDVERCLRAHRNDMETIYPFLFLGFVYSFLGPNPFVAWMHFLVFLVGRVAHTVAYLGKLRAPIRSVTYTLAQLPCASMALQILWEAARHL
The data set can be described thus: Inhibition of recombinant human mPGES-1 expressed in CHO cells assessed as reduction in PGE2 formation at 10 uM using PGH2 a substrate preincubated for 10 mins followed by substrate addition measured after 1 min relative to control. It is filed as cell-based. An outline of the steps: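 mPGES-1 enzyme inhibition. % inhibition values are means of two experiments in duplicate. IC50 values were derived from graphs of at least two experiments in duplicate.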

In data set [3] the target is T3, Cytochrome P450 1A2 (Homo sapiens, UniProt P05177).
T3 sequence (P05177 whole entry): T1 sequence (P05177 whole entry)
Described as §1. Type of data set: ADME. The following applies: microsomes, 20 min, 10 µM. The method in brief:
as §2

Broadly, the inhibition is the drop in the measured response relative to a control, in per cent. On to `CC1(C)Oc2cc(C#Cc3cc(Cl)ccc3F)ccc2-c2[nH]c(-c3c(F)cccc3Cl)nc21`, for which, in data set [1], the inhibition at 20 min, 10 µM amounted to 33.9%.
`CC1(C)Oc2cc(-c3cccc(OC(F)(F)F)c3)ccc2-c2[nH]c(-c3c(F)cccc3Cl)nc21`: the inhibition in data set [2] is 91.8%. Moreover, in data set [3], the “inhibition (INH)” value is on record as “Not Active”.
